Measurements taken from ChEMBL document CHEMBL4680142, “Thiazolidine-2,4-dione-based irreversible allosteric IKK-β kinase inhibitors: Optimization into in vivo active anti-inflammatory agents” (Eur J Med Chem, 2020).

Columns and labels:
RAW264.7 [1] = assay: Antiinflammatory activity against mouse RAW264.7 cells assessed as reduction in LPS-induced IL-6 level incubated for 1 hr followed by LPS stimulation and measured after 24 hrs by ELISA; format: functional, cell-based
Method in brief: (§1)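 RAW 264.7 cells (DMEM, 10% FBS, 37 °C, 5% CO2) plated at 2×10^5 cells/mL and left overnight. Compounds (0.1, 1, 10 µM) or NS-398 given for 1 h, then LPS 10 ng/mL for 24 h. Culture medium assayed by ELISA: competitive colorimetric for PGE2/TNF-α, mouse DuoSet for TNF-α/IL-6. IC50 is the concentration lowering the mediator to 50%.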

RAW264.7 [2] = assay: Antiinflammatory activity against mouse RAW264.7 cells assessed as reduction in LPS-induced TNF-alpha level incubated for 1 hr followed by LPS stimulation and measured after 24 hrs by ELISA; format: functional, cell-based; method in brief: as §1
[3] = molecular target: T1, Inhibitor of nuclear factor kappa-B kinase subunit beta (Homo sapiens, UniProt O14920); assay: Allosteric inhibition of IKKbeta (unknown origin) using 5FAM-GRHDSGLDSMK-NH2 as substrate pretreated for 10 mins followed measured after 2 hrs by TR-FRET assay
T1 sequence (O14920 whole entry): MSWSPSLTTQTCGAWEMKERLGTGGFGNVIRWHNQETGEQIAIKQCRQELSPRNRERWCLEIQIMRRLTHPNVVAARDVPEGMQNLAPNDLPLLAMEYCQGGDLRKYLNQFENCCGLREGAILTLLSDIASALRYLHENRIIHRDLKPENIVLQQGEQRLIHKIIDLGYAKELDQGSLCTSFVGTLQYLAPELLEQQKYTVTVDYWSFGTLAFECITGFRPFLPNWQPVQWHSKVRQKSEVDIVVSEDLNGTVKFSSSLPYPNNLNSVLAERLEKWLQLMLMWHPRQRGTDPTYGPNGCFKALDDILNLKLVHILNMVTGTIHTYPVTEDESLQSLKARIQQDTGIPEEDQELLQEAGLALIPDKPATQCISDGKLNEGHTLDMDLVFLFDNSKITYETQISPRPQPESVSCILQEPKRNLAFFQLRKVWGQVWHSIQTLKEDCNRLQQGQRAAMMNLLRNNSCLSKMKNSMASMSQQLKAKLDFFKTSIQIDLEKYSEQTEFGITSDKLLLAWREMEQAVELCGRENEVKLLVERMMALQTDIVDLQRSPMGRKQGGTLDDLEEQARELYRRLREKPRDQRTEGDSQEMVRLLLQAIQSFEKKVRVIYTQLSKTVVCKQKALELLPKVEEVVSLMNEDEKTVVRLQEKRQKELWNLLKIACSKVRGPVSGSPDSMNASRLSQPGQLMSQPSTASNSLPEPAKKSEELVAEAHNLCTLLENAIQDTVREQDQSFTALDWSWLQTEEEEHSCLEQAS
Method in brief: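 Enzyme: 0.5 µg/mL IKK2, in 10 mM Tris-HCl pH 7.2, 10 mM MgCl2, 0.05% NaN3, 1 mM DTT, 0.01% Tween-20. Compound at 10 µM pre-incubated 10 min, then 1 µM 5-FAM IκBα peptide and 3 µM ATP added. Reaction 2 h at room temperature. IMAP binding reagent/terbium detection mix added 15 h before reading. TR-FRET read with 340 nm excitation, emission 495/520 nm. Percent inhibition or IC50 derived.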

[4] = molecular target: T2, Inhibitor of nuclear factor kappa-B kinase subunit beta (Homo sapiens) (UniProt O14920); assay: Allosteric inhibition of IKKbeta (unknown origin) using 5FAM-GRHDSGLDSMK-NH2 as substrate at 0.001 to 30 uM pretreated for 10 mins followed by substrate addition measured immediately by TR-FRET assay; conditions: filed as negative allosteric modulator, dose 0.001-30 µM
T2 sequence (whole entry): T1 sequence (O14920 whole entry)
Method in brief: (§2)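 IKK2 (0.5 µg/mL) in 10 mM Tris-HCl pH 7.2, 10 mM MgCl2, 0.05% NaN3, 1 mM DTT, 0.01% Tween-20, room temperature. Compound (30 to 0.001 µM, ten roughly three-fold dilutions) preincubated 10 min with enzyme. Reaction started with 1 µM 5FAM-IκBα peptide and 3 µM ATP, run 0, 20, 40 or 60 min. IMAP binding reagent/terbium donor detection, TR-FRET read at 495/520 nm. Kobs fitted against concentration by nonlinear regression.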

[5] = molecular target: T2, Inhibitor of nuclear factor kappa-B kinase subunit beta (Homo sapiens); assay: Allosteric inhibition of IKKbeta (unknown origin) at 0.001 to 30 uM using 5FAM-GRHDSGLDSMK-NH2 as substrate incubated for 10 mins followed by substrate addition and measured after 20 mins by TR-FRET assay relative to control; conditions: filed as negative allosteric modulator, dose 0.001-30 µM, time 30.0 min; method in brief: as §2
RAW264.7 [6] = assay: Antiinflammatory activity against mouse RAW264.7 cells assessed as reduction in LPS-induced NO level incubated for 1 hr followed by LPS stimulation and measured after 24 hrs by Griess reagent based assay; format: functional, cell-based
Method in brief: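 RAW 264.7 cells in 24-well plates received compounds (0.1, 1, 10 µM) or L-NIL 40 µM positive control, then LPS 1 µg/mL for 24 h. Nitrite in the medium measured by Griess reaction as an NO surrogate. Values referenced to levels before and after LPS stimulation.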

RAW264.7 [7] = assay: Cytotoxicity against mouse RAW264.7 cells assessed as reduction in cell viability incubated for 24 hrs in presence of LPS by MTT assay; format: cell-based; conditions: RAW264.7, 24 h
Method in brief: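 MTT viability in RAW 264.7 cells seeded at 1×10^5 cells/mL and incubated overnight. Compounds added with or without LPS (1 µg/mL) for 24 h. MTT for 4 h at 37 °C, formazan dissolved in DMSO, absorbance read at 540 nm. IC80 is the concentration reducing viability to 80% with LPS.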

[8] = Metabolic stability in rat plasma assessed as parent compound remaining at 1 uM measured upto 2 hrs by LC-MS/MS analysis; format: ADME, cell-free; conditions: read-out: Stabilty
Method in brief: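 Rat plasma incubated with 1 µM compound at 37 °C for 0, 15, 30, 60 and 120 min. After separation, remaining compound quantified by LC-MS/MS as % remaining.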

[9] = molecular target: T2, Inhibitor of nuclear factor kappa-B kinase subunit beta (Homo sapiens); assay: Allosteric inhibition of IKKbeta (unknown origin) assessed as inactivation constant using 5FAM-GRHDSGLDSMK-NH2 as substrate incubated for 10 mins followed by substrate addition and measured upto 60 mins by TR-FRET assay; conditions: filed as negative allosteric modulator, time 70.0 min; method in brief: as §2
RAW264.7 [10] = assay: Antiinflammatory activity against mouse RAW264.7 cells assessed as reduction in LPS-induced TNF-alpha level at 10 uM incubated for 1 hr followed by LPS stimulation and measured after 24 hrs by ELISA relative to control; format: functional; conditions: time 25 hrs; method in brief: as §1
[11] = molecular target: T1, Inhibitor of nuclear factor kappa-B kinase subunit beta; assay: Allosteric inhibition of IKKbeta (unknown origin) using 5FAM-GRHDSGLDSMK-NH2 as substrate incubated for 10 mins followed by substrate addition and measured after 40 mins by TR-FRET assay
Method in brief: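 Kinetic IMAP TR-FRET run with 0.5 µg/mL IKK2 in 10 mM Tris-HCl pH 7.2, 10 mM MgCl2, 0.05% NaN3, 1 mM DTT, 0.01% Tween-20. Compound (ten doses, 30 to 0.001 µM) pre-incubated with enzyme 10 min, then 1 µM IκBα-derived substrate and 3 µM ATP added. Room temperature. Reactions run 0, 20, 40 or 60 min. Ten-point curves fitted by nonlinear regression.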

Row | SMILES | IC50 (RAW264.7 [1]) | IC50 (RAW264.7 [2]) | IC50 [3] | inhibition [4] | inhibition [5] | IC50 (RAW264.7 [6]) | IC80 (RAW264.7 [7]) | remaining at 2 h, 1 µM [8] | Kinact [9] | inhibition at 10 µM (RAW264.7 [10]) | IC50 [11] | inhibition (RAW264.7 [2]; time 25.0 hrs)
1 | CN1CCN(CCCOc2ccc(N3C(=O)S/C(=C\c4ccc(Oc5ccc(C#N)cc5)cc4)C3=O)cc2)CC1 | > 10 µM | 6.27 µM | 200 nM | -9.33% | -7.14% | > 10 µM | > 10 µM | 73.6% | 0.013 min⁻¹ | 80% | 251 nM | –
2 | CN1CCN(CCCCCOc2cccc(N3C(=O)S/C(=C\c4ccc(Oc5ccc([N+](=O)[O-])cc5)cc4)C3=O)c2)CC1 | > 10 µM | 5.22 µM | 220 nM | -5.63% | -3.68% | > 10 µM | > 10 µM | 83.3% | 0.027 min⁻¹ | 84% | 219 nM | Dose-dependent effect
